# Laboratory results reported in ChEMBL document CHEMBL3351861, “New synthetic sulfone derivatives inhibit growth, adhesion and the leucine arylamidase APE2 gene expression of Candida albicans in vitro” (2015).
# The source made the active and inactive calls. The rule behind the calls is not given here.
# Key:
# Candida albicans [1] = test: Reduction in APE2 gene expression in compound pre-treated Candida albicans SC5314 grown on human Caco2 cells monolayer at 16 ug/ml pre-treated for 2 hrs measured after 18 hrs by RT-PCR method; type: functional, Caco-2
# Outline: (§1)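 Caco-2 was seeded at 1.2×10^5 cells/ml in EMEM (10% FCS, 1 mM pyruvate, no antibiotics) for 18 h at 37°C, 5% CO2. Yeast (10^4 cfu/ml) was pre-incubated 2 h in RPMI with 16 µg/ml sulfone, washed, resuspended in RPMI and inoculated onto the monolayer at 37°C. APE2 mRNA was measured by SYBR qPCR against ACT1 (2^-ΔΔCt, 90028 calibrator), in triplicate.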
# Candida albicans [2] = test: Reduction in APE2 gene expression in compound pre-treated Candida albicans 90028 grown on human Caco2 cells monolayer at 16 ug/ml pre-treated for 2 hrs measured after 6 hrs by RT-PCR method; type: functional, Caco-2
# Outline: (§2)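 Blastoconidia are pre-incubated 2 h with 16 µg/ml sulfone in RPMI. They are then washed, resuspended in RPMI and placed on Caco-2 monolayers at 37°C, with RNA taken at 6 or 18 h. Real-time RT-PCR uses SYBR Green with 250 nM primers and 60 ng cDNA: 95°C 15 min, then 45 cycles of 94°C 15 s and 60°C 1 min, plus a melt curve. APE2 is normalized to ACT1 by 2^-ΔΔCt with 90028 as calibrator; three experiments.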
# Candida albicans [3] = test: Reduction in APE2 gene expression in compound pre-treated Candida albicans CAI4 expressing delta-cph1 gene grown on human Caco2 cells monolayer at 16 ug/ml pre-treated for 2 hrs measured after 6 hrs by RT-PCR method; type: functional, Caco-2; outline: as §2
# Candida albicans [4] = test: Reduction in APE2 gene expression in compound pre-treated Candida albicans CAI4 expressing delta-cph1 (CPH1) gene grown on human Caco2 cells monolayer at 16 ug/ml pre-treated for 2 hrs measured after 6 hrs by RT-PCR method; type: functional, Caco-2; outline: as §2
# Candida albicans [5] = test: Reduction in APE2 gene expression in compound pre-treated Candida albicans CAI4 expressing delta-cph1 (CPH1) gene grown on human Caco2 cells monolayer at 16 ug/ml pre-treated for 2 hrs measured after 18 hrs by RT-PCR method; type: functional, Caco-2; outline: as §2
# Candida albicans [6] = test: Reduction in APE2 gene expression in compound pre-treated Candida albicans CAI4 expressing delta-efg1 gene grown on human Caco2 cells monolayer at 16 ug/ml pre-treated for 2 hrs measured after 6 hrs by RT-PCR method; type: functional, Caco-2; outline: as §1
# Candida albicans [7] = test: Reduction in APE2 gene expression in compound pre-treated Candida albicans CAI4 expressing delta-efg1 gene grown on human Caco2 cells monolayer at 16 ug/ml pre-treated for 2 hrs measured after 18 hrs by RT-PCR method; type: functional, Caco-2; outline: as §1
# Candida albicans [8] = test: Reduction in APE2 gene expression in compound pre-treated Candida albicans CAI4 expressing delta-cph1/delta-efg1 gene grown on human Caco2 cells monolayer at 16 ug/ml pre-treated for 2 hrs measured after 6 hrs by RT-PCR method; type: functional, Caco-2; outline: as §2
# Candida albicans [9] = test: Increase in APE2 gene expression in compound pre-treated Candida albicans CAI4 expressing delta-cph1/delta-efg1 gene grown on human Caco2 cells monolayer at 16 ug/ml pre-treated for 2 hrs measured after 18 hrs by RT-PCR method; type: functional, Caco-2; outline: as §2
# Candida albicans [10] = test: Reduction in APE2 gene expression in compound pre-treated Candida albicans CAI4 expressing delta-efg1 (EFG1) gene grown on human Caco2 cells monolayer at 16 ug/ml pre-treated for 2 hrs measured after 18 hrs by RT-PCR method; type: functional, Caco-2; outline: as §1
# Candida albicans [11] = test: Reduction in APE2 gene expression in compound pre-treated Candida albicans CAI4 expressing delta-cph1/delta-efg1 (EFG1) gene grown on human Caco2 cells monolayer at 16 ug/ml pre-treated for 2 hrs measured after 6 hrs by RT-PCR method; type: functional, Caco-2; outline: as §2
# Candida albicans [12] = test: Reduction in APE2 gene expression in compound pre-treated Candida albicans CAI4 expressing delta-cph1/delta-efg1 (EFG1) gene grown on human Caco2 cells monolayer at 16 ug/ml pre-treated for 2 hrs measured after 18 hrs by RT-PCR method; type: functional, Caco-2; outline: as §2
# Candida albicans [13] = test: Inhibition of cell adhesion of compound pre-treated Candida albicans 90028 to human Caco2 cells assessed as cell adhesion level at 4 ug/ml pre-incubated for 18 hrs by colony counting method (reference value: 1.58 +/- 0.67%); type: functional, Caco-2; design: scale not given: the % may be the effect or the level left
# Candida albicans [14] = test: Inhibition of cell adhesion of compound pre-treated Candida albicans CAI4 expressing delta-efg1 (EFG1) gene to human Caco2 cells assessed as cell adhesion level at 4 ug/ml pre-incubated for 18 hrs by colony counting method (reference value: 2.6 +/- 2.33%); type: functional, Caco-2; design: scale not given: the % may be the effect or the level left
# Candida albicans [15] = test: Reduction in APE2 gene expression in compound pre-treated Candida albicans 90028 grown under YEPD medium at 16 ug/ml pre-treated for 2 hrs measured after 18 hrs by RT-PCR method; type: functional
# Outline: (§3)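 Blastoconidia from YEPD (10^4 cfu/ml) are washed and exposed 2 h to 16 µg/ml sulfone in YEPD. They are then washed and regrown 18 h at 30°C in YEPD before RNA extraction. Real-time RT-PCR uses SYBR Green with 250 nM primers and 60 ng cDNA: 95°C 15 min, then 45 cycles of 94°C 15 s and 60°C 1 min, plus a dissociation curve. APE2 is normalized to ACT1 by 2^-ΔΔCt with strain 90028 as calibrator; three experiments.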
# Candida albicans [16] = test: Reduction in APE2 gene expression in compound pre-treated Candida albicans CAI4 expressing delta-cph1 gene grown under YEPD medium at 16 ug/ml pre-treated for 2 hrs measured after 18 hrs by RT-PCR method; type: functional; outline: as §3
# Candida albicans [17] = test: Reduction in APE2 gene expression in compound pre-treated Candida albicans CAI4 expressing delta-cph1 (CPH1) gene grown under YEPD medium at 16 ug/ml pre-treated for 2 hrs measured after 18 hrs by RT-PCR method; type: functional; outline: as §3
# Candida albicans [18] = test: Reduction in APE2 gene expression in compound pre-treated Candida albicans CAI4 expressing delta-efg1 gene grown under YEPD medium at 16 ug/ml pre-treated for 2 hrs measured after 18 hrs by RT-PCR method; type: functional
# Outline: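 YEPD-grown yeast (18 h, 30°C) washed and held at 10^4 cfu/ml in YEPD with 16 µg/ml sulfone for 2 h. Cells were then washed and regrown 18 h at 30°C in YEPD. Total RNA was reverse-transcribed and SYBR Green qPCR run (250 nM primers, 60 ng cDNA, 45 cycles). APE2 was normalized to ACT1 by 2^-ΔΔCt with strain 90028 as calibrator. Done in triplicate on three occasions.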
# Candida albicans [19] = test: Reduction in APE2 gene expression in compound pre-treated Candida albicans CAI4 expressing delta-cph1/delta-efg1 gene grown under YEPD medium at 16 ug/ml pre-treated for 2 hrs measured after 18 hrs by RT-PCR method; type: functional; outline: as §3
# Candida albicans [20] = test: Reduction in APE2 gene expression in compound pre-treated Candida albicans CAI4 expressing delta-cph1/delta-efg1 (EFG1) gene grown under YEPD medium at 16 ug/ml pre-treated for 2 hrs measured after 18 hrs by RT-PCR method; type: functional; outline: as §3
# Candida albicans [21] = test: Inhibition of hyphae formation in Candida albicans 90028 assessed as appearance of spherical blastoconidia with polarly located budding without filament formation at 16 ug/ml incubated for 18 hrs by phase contrast microscopy
compound,measurement,setting,value
NNc1ccc(S(=O)(=O)C(Cl)(Br)Br)cc1[N+](=O)[O-],ΔCt,Candida albicans [1],3.83
same,ΔCt,Candida albicans [2],7.44
same,fold change (FC),Candida albicans [3],10.83
same,fold change (FC),Candida albicans [4],10.25
same,fold change (FC),Candida albicans [5],9.29
same,fold change (FC),Candida albicans [6],10.27
same,fold change (FC),Candida albicans [7],9.07
same,fold change (FC),Candida albicans [8],10.26
same,fold change (FC),Candida albicans [9],1.38
same,fold change (FC),Candida albicans [10],8.72
same,fold change (FC),Candida albicans [11],9.42
same,fold change (FC),Candida albicans [12],3.55
same,Activity,Candida albicans [13],0.91%
same,Activity,Candida albicans [14],0.91%
same,ΔCt,Candida albicans [15],2.82
same,ΔCt,Candida albicans [16],0.11
same,ΔCt,Candida albicans [17],4.71
same,ΔCt,Candida albicans [18],3.69
same,ΔCt,Candida albicans [19],4.05
same,ΔCt,Candida albicans [20],3.3
same,Activity,Candida albicans [21],Active
